Reference: ChEMBL document CHEMBL1212703, “Identification of RIP1 kinase as a specific cellular target of necrostatins” (Nat Chem Biol, 2008)
Numbering of substitutions follows the chain as printed. Active and inactive are the calls of the source. No cut-off for these calls is given here. Peptide text beside a SMILES is read from it. * marks the point of attachment. Cbz = O=C(OCc1ccccc1)*; CH2F = FC*

Tests used:
[1] = tested on: T1, Receptor-interacting serine/threonine-protein kinase 1 (Homo sapiens), Q13546 [K45M]; assay: Inhibition of human RIP1 K45M mutant autophosphorylation expressed in HEK293T cells; format: cell-based; details: HEK-293T
T1 sequence (whole entry): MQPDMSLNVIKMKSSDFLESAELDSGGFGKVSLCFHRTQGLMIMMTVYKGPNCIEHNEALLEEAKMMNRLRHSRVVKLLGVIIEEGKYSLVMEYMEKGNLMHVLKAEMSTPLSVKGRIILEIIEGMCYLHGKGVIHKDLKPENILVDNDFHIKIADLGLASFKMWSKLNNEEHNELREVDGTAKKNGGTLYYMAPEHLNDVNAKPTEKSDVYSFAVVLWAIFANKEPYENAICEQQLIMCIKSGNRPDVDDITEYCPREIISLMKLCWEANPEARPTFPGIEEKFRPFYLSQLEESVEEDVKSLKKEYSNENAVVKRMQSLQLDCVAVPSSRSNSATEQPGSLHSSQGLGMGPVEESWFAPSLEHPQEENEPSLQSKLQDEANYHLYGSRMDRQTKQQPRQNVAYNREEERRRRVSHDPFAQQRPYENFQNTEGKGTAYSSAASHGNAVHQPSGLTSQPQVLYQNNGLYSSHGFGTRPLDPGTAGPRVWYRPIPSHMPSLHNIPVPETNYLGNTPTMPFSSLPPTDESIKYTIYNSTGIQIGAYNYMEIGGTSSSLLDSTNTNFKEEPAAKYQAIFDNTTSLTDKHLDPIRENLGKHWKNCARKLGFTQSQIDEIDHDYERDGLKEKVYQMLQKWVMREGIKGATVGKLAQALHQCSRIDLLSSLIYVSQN

Jurkat [2] = assay: Inhibition of cellular necroptosis in TNFalpha treated FADD deficient human Jurkat cells; format: functional, cell-based
[3] = target: T2, Receptor-interacting serine/threonine-protein kinase 1 (Homo sapiens) (UniProt Q13546); assay: (§1) Inhibition of endogenous RIP1 autophosphorylation in human Jurkat cells; format: cell-based
T2 sequence (whole entry): T1 sequence (whole entry) with M45K
Procedure, shortened: (§2)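 RIP1 immunoprecipitated from Jurkat cells and autophosphorylated in vitro across a titration of compound. Autophosphorylation quantified by phosphorimager; EC50 derived by nonlinear regression curve fitting. An aliquot of each reaction was blotted for RIP1 to check protein input.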

[4] = tested on: T1, Receptor-interacting serine/threonine-protein kinase 1 (Homo sapiens), Q13546 [K45M]; assay: Inhibition of human RIP1 K45M mutant autophosphorylation expressed in Sf9 cells
[5] = target: Receptor-interacting serine/threonine-protein kinase 2 (Homo sapiens) (UniProt O43353); assay: Inhibition of human RIP2 autophosphorylation expressed in HEK293T cells; format: cell-based; details: HEK-293T
Receptor-interacting serine/threonine-protein kinase 2 (Homo sapiens), sequence (O43353 whole entry): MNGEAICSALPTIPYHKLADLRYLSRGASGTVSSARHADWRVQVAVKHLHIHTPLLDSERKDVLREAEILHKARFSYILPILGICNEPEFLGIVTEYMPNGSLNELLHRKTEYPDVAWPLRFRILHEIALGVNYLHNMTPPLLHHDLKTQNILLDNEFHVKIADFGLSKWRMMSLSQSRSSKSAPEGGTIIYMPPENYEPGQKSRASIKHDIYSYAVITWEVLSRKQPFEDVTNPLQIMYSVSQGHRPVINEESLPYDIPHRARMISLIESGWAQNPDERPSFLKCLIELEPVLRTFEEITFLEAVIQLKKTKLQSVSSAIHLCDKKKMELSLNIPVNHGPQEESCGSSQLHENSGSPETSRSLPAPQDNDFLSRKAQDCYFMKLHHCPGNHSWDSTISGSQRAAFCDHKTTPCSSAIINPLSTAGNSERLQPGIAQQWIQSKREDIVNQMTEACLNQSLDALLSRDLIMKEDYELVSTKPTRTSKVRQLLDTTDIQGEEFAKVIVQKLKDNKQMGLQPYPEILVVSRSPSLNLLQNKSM
Procedure, shortened: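 Myc-tagged RIP2 was transiently expressed in 293T cells, immunoprecipitated with anti-Myc antibody (clone 9E10), and used in an in vitro autophosphorylation kinase reaction with compound at the indicated concentrations, with DMSO as the vehicle.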

[6] = target: T3, Receptor-interacting serine/threonine-protein kinase 1 (Homo sapiens, UniProt Q13546); assay: as §1; format: cell-based; procedure, shortened: as §2
T3 sequence (Q13546 whole entry): T1 sequence (whole entry) with M45K

[7] = target: Receptor-interacting serine/threonine-protein kinase 3 (Homo sapiens) (UniProt Q9Y572); assay: Inhibition of human RIP3 autophosphorylation expressed in HEK293T cells; format: cell-based; details: HEK-293T
Receptor-interacting serine/threonine-protein kinase 3 (Homo sapiens), sequence (Q9Y572 whole entry, looked up): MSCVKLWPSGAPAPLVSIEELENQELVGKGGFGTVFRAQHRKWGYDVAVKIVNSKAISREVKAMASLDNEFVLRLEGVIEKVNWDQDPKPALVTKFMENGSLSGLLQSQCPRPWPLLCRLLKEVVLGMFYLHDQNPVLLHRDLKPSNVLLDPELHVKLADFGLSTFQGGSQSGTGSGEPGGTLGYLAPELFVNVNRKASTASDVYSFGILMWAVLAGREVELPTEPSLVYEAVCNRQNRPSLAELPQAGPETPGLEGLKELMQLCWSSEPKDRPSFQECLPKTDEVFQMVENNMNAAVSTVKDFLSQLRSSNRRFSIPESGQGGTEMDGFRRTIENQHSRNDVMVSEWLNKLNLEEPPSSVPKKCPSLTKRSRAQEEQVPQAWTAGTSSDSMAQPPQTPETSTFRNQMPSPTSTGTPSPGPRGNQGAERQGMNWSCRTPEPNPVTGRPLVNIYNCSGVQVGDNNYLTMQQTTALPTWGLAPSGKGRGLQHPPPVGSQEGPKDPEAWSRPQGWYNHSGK

Jurkat [8] = assay: Inhibition of cellular necroptosis in TNFalpha treated […] human Jurkat cells expressing RIP1 S161E mutant at 30 uM; format: functional, cell-based
Jurkat [9] = assay: Inhibition of cellular necroptosis in TNFalpha treated […] human Jurkat cells expressing RIP1 F162E mutant at 30 uM; format: functional, cell-based
[10] = target: T4, Heat shock protein HSP90 (Homo sapiens) (UniProt P07900+P08238); assay: Inhibition of FITC-geldanamycin binding to HSP90 in human Jurkat cell lysates at 30 uM by fluorimetric assay; format: cell-free
[11] = target: T4, Heat shock protein HSP90 (Homo sapiens); assay: Inhibition of to HSP90 in FADD deficient human Jurkat cells assessed as RIP protein degradation at 30 uM by Western blot; format: cell-based
Procedure, shortened: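 FADD-deficient Jurkat cells exposed to 30 µM compound for 16 hr; RIP1 levels then assessed by western blot against anti-RIP1, with tubulin as loading control.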

HEK-293T [12] = assay: Inhibition of TNF-alpha-induced NF-kappaB activation expressed in HEK293T cells at 30 uM by luciferase reporter gene assay; format: cell-based
Procedure, shortened: (§3)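 293T cells, 1.2*10^6/well, cotransfected with pNFkB-Luc and pRSV-β-galactosidase control; 48 h later stimulated with 10 ng ml-1 human TNFα for 4 h with 30 µM compound. Luciferase (Bright-Glo) normalized to β-gal activity (ONPG, 30 °C, A420). Results expressed as fold over unstimulated cells; s.d. shown.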

Jurkat [13] = assay: Inhibition of TNF-alpha-induced NF-kappaB activation expressed in FADD deficient human Jurkat cells at 30 uM by luciferase reporter gene assay; format: cell-based
Procedure, shortened: (§4)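 FADD-deficient Jurkat cells carrying a lentiviral NF-kB luciferase reporter, 2*10^4 cells/well, stimulated with 10 ng ml-1 human TNFα for 4 h with 30 µM compound. Luminescence read by Bright-Glo. Values given as fold luciferase increase over unstimulated cells; s.d. shown.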

[14] = tested on: T5, Receptor-interacting serine/threonine-protein kinase 1 (Homo sapiens), Q13546 [S161E]; details: HEK-293T, 100 uM
T5 sequence (whole entry): T1 sequence (whole entry) with M45K, S161E

Jurkat [15] = assay: Inhibition of cellular necroptosis in TNFalpha treated FADD and RIP1 deficient human Jurkat cells at 30 uM; format: functional, cell-based
[16] = tested on: T1, Receptor-interacting serine/threonine-protein kinase 1 (Homo sapiens), Q13546 [K45M]; assay: Inhibition of human RIP1 K45M mutant autophosphorylation expressed in FADD deficient human Jurkat cells at 10 to 30 uM; format: cell-based
[17] = tested on: T1, Receptor-interacting serine/threonine-protein kinase 1 (Homo sapiens), Q13546 [K45M]; assay: Inhibition of human RIP1 K45M mutant autophosphorylation expressed in Sf9 cells at 10 to 30 uM
HEK-293T [18] = assay: Inhibition of TNF-alpha-induced NF-kappaB activation expressed in HEK293T cells by luciferase reporter gene assay; format: cell-based; procedure, shortened: as §3
Jurkat [19] = assay: Inhibition of TNF-alpha-induced NF-kappaB activation expressed in FADD deficient human Jurkat cells by luciferase reporter gene assay; format: cell-based; procedure, shortened: as §4
[20] = tested on: T5, Receptor-interacting serine/threonine-protein kinase 1 (Homo sapiens), Q13546 [S161E]; assay: Inhibition of human RIP1 S161E mutant autophosphorylation expressed in HEK293T cells at 10 to 30 uM; format: cell-based; details: HEK-293T

## CN1C(=O)NC(Cc2c[nH]c3ccccc23)C1=O (stereo not drawn)
[1]
  inhibition: Active

## COc1ccc([C@H]2[C@H]3CCc4c(OC)cccc4C3=NN2C(C)=O)cc1
[1]
  inhibition: inactive
Jurkat [2]
  EC50: > 100 µM

## O=C1NC(=S)NC1Cc1c[nH]c2ccccc12 (stereo not drawn)
[1]
  inhibition: inactive
[3]
  inhibition: inactive
Jurkat [2]
  EC50: > 100 µM
[4]
  inhibition: inactive

## O=[N+]([O-])c1ccc(-c2nc(-c3ccc(F)cc3)c(-c3ccncc3)[nH]2)cc1
[5]
  inhibition: Active

## CN1C(=O)C(Cc2c[nH]c3ccccc23)NC1=S (stereo not drawn) [NECROSTATIN]
[1]
  inhibition: Dose-dependent effect
[6]
  EC50: 0.182 µM
[4]
  inhibition: Active
[5]
  inhibition: inactive
[7]
  inhibition: inactive
Jurkat [8]
  inhibition: inactive
Jurkat [9]
  inhibition: inactive
[10]
  inhibition: inactive
[11]
  inhibition: inactive
HEK-293T [12]
  inhibition: inactive
Jurkat [13]
  inhibition: inactive
[14]
  inhibition: inactive

## CN1C(=O)C(Cc2cn(C)c3ccccc23)NC1=S (stereo not drawn)
[1]
  inhibition: inactive
Jurkat [2]
  EC50: 33 µM

## CN1C(=O)C(Cc2c[nH]c3ccccc23)N(C)C1=S (stereo not drawn)
[1]
  inhibition: inactive
Jurkat [2]
  EC50: 78 µM

## CN1C(=O)C(C)(Cc2c[nH]c3ccccc23)NC1=S (stereo not drawn)
[1]
  inhibition: inactive
Jurkat [2]
  EC50: > 100 µM

## C[C@@H]1C[C@@H]([C@H](O)CC2CC(=O)NC(=O)C2)C(=O)[C@@H](C)C1
Jurkat [15]
  inhibition: inactive

## COc1ccc(-n2c(SCC#N)nc3sc4c(c3c2=O)CCCC4)cc1
[1]
  inhibition: Active
[4]
  inhibition: inactive
[16]
  inhibition: Active
[10]
  inhibition: inactive
[11]
  inhibition: inactive
HEK-293T [12]
  inhibition: inactive
Jurkat [13]
  inhibition: inactive

## N#CCSc1nc2sc3c(c2c(=O)n1-c1ccccc1)CCCC3
[1]
  inhibition: inactive
Jurkat [2]
  EC50: > 100 µM

## CN1C(=O)C(Cc2c[nH]c3c(Cl)cccc23)NC1=S (stereo not drawn)
[1]
  inhibition: Active

## COC(=O)C[C@H](NC(=O)[C@H](C)NC(=O)[C@@H](NC(=O)OCc1ccccc1)C(C)C)C(=O)CF (Cbz-Val-Ala-Asp(OMe)-CH2F)
Jurkat [15]
  inhibition: inactive

## COC1=C2C[C@@H](C)C[C@H](OC)[C@H](O)[C@@H](C)/C=C(\C)[C@H](OC(N)=O)[C@@H](OC)/C=C\C=C(/C)C(=O)NC(=CC1=O)C2=O
[16]
  inhibition: inactive
[17]
  inhibition: inactive
HEK-293T [18]
  inhibition: Active
Jurkat [19]
  inhibition: Active

## COc1ccc([C@H]2[C@H]3CCc4ccccc4C3=NN2C(C)=O)cc1
[1]
  inhibition: Active
Jurkat [2]
  EC50: 0.29 µM
[4]
  inhibition: Active
Jurkat [8]
  inhibition: Active
[16]
  inhibition: Active
[20]
  inhibition: Active
[10]
  inhibition: inactive
[11]
  inhibition: inactive
HEK-293T [12]
  inhibition: inactive
Jurkat [13]
  inhibition: inactive

## CN1CC(Cc2c[nH]c3c(Cl)cccc23)NC1=O (stereo not drawn)
Jurkat [2]
  EC50: > 100 µM
